# Assays:
# Cathepsin K [1] = biological target: T1, Cathepsin K (Homo sapiens, UniProt P43235); test: Concentration required to inhibit 50% of cysteine protease cathepsin K of human
# T1 sequence (P43235 whole entry): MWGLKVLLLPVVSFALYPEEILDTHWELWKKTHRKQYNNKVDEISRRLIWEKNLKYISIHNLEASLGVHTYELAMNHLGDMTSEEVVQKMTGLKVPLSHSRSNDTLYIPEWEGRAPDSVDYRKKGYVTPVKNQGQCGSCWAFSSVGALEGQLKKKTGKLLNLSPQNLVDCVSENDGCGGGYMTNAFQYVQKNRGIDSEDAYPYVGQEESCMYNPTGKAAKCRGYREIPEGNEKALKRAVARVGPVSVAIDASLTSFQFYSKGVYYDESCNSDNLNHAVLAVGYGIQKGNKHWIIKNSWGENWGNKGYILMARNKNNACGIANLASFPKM
# Method in brief: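 Reactions were started by adding inhibitor plus substrate to enzyme. AMC fluorescence (ex 360/em 440) progress curves were followed over 2.3 h at varied inhibitor concentrations. IC50 was fitted as rate = Vmax/(1+[I]/IC50).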
# Cathepsin K [2] = biological target: T2, Cathepsin K (Rattus norvegicus, UniProt O35186); test: Inhibition of cysteine protease cathepsin K of rat
# T2 sequence (O35186 whole entry): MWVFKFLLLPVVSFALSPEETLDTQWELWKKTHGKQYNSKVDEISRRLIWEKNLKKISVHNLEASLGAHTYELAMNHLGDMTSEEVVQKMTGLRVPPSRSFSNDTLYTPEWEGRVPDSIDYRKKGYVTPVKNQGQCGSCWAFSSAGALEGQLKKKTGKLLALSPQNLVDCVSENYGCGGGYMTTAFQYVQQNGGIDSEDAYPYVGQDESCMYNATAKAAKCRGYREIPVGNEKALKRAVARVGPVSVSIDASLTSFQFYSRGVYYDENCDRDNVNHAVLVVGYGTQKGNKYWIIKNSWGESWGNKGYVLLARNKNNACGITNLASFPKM
# [3] = Selectivity as ratio between IC50 against Cathepsin B and IC50 against Cathepsin K
# Method in brief: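 Human liver cathepsin B and recombinant human cathepsin K were each run with Cbz-Phe-Arg-AMC at 10 μM final (Km 400 and 70 μM). Both used pH 5.5 acetate/DTT/NaCl buffer, 10% DMSO, 30 °C and a 2.3 h fluorescence progress-curve read (ex 360/em 440). IC50s were fitted from rate vs [I], and the ratio of the two IC50s was taken.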
# [4] = biological target: Cathepsin (H and K) (Homo sapiens) (UniProt P09668+P43235); test: Selectivity for Cathepsins H and K, ratio of IC50; assay type: protein assay
# Sequence of Cathepsin (H and K) (Homo sapiens) (P09668 whole entry, looked up, one chain of several): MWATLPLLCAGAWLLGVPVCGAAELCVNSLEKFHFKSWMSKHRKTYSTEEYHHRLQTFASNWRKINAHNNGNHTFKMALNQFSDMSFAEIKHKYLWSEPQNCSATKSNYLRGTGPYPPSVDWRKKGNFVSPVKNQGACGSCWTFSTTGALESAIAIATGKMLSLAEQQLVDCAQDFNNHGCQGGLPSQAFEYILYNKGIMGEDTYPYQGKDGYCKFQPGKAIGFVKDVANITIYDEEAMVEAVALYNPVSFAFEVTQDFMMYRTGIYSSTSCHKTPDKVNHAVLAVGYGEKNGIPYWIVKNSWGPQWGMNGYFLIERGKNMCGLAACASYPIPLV
# Method in brief: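 Human liver cathepsin H was run with L-Arg-β-naphthalamide at 50 μM final (Km 195 μM), read at ex 340/em 420. Human cathepsin K used Cbz-Phe-Arg-AMC at 10 μM, read at ex 360/em 440. Both were at pH 5.5 with DTT/NaCl and 10% DMSO at 30 °C, with 2.3 h progress curves. IC50s were fitted from rate vs [I] and ratioed.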
# [5] = Selectivity as ratio between IC50 against Cathepsin L and IC50 against Cathepsin K
# Method in brief: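 Both assays used pH 5.5 acetate/DTT/NaCl, 10% DMSO, 30 °C and AMC fluorescence progress curves over 2.3 h. IC50s were fitted from rate vs [I] and taken as a ratio.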
# [6] = Selectivity ratio between IC50 against Cathepsin S and IC50 against Cathepsin K
# Method in brief: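 Recombinant human cathepsin S was run with Cbz-Val-Val-Arg-AMC at 10 μM final (Km >100 μM); human cathepsin K used Cbz-Phe-Arg-AMC at 10 μM. Both were in pH 5.5 sodium acetate with 10 mM DTT, 120 mM NaCl and 10% DMSO at 30 °C, with AMC fluorescence progress curves over 2.3 h. The ratio was taken from the fitted IC50s.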
# Homo sapiens = species: Homo sapiens; test: Selectivity as ratio between IC50 against Cathepsin V and IC50 against Cathepsin K
# Method in brief: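 Conditions were pH 5.5 acetate buffer with 10 mM DTT, 120 mM NaCl and 10% DMSO at 30 °C, with fluorescence progress curves over 2.3 h. The IC50 fits gave the ratio.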
# [7] = Area Under plasma concentration time curve in rat upon peroral administration; assay type: ADME, organism-based; conditions: po
# Method in brief: (§1)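 Rats were dosed iv into the femoral vein at 5 mg/kg or orally at 10 mg/kg, from a solution in 15% solutol/citrate buffer/0.1% ascorbic acid, pH 3.5. Blood was drawn from a jugular cannula before dosing and at 0.03–24 h, then clotted to serum. Samples were acetonitrile-precipitated with internal standard and analysed by LC-MS/MS (MRM). Parameters came from noncompartmental analysis.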
# [8] = Half-life in rat; assay type: ADME, organism-based; conditions: in vivo; method in brief: as §1
# [9] = Compound was tested for its cell permeability in the Madin-Darby canine kidney cell monolayer transport assay; assay type: ADME, Canis lupus familiaris; conditions: dog, MDCK; read-out: Activity
# [10] = Bioavailability in rat; assay type: ADME, organism-based; conditions: in vivo; method in brief: as §1
# [11] = Peak plasma concentration in rat; assay type: ADME, organism-based; method in brief: as §1
# [12] = Percent instability was measured by Rat S9 liver […] metabolism assay, in vitro; assay type: ADME, Liver S9 fraction; conditions: read-out: Activity
# Method in brief: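 Rat S9 liver metabolism, read as % metabolized after 1 h incubation at 37 °C, run in duplicate.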
# [13] = Maximum time required to achieve Cmax was determined in rat; assay type: ADME, organism-based; conditions: in vivo; method in brief: as §1
# Rattus norvegicus = species: Rattus norvegicus; test: Volume of distribution in steady state was determined in rat; assay type: ADME, organism-based; conditions: in vivo; method in brief: as §1
compound,measurement,setting,value
CCCC[C@H](NC(=O)OC(C(C)C)C(C)C)C(=O)C(=O)Nc1ccnn1C1CCC1,IC50,Cathepsin K [1],15 nM
same,IC50,Cathepsin K [2],1100 nM
same,Ratio,[3],> 830
same,Ratio,[4],> 830
same,Ratio,[5],290
same,Ratio,[6],130
same,Ratio,Homo sapiens,140
CCCC[C@H](NC(=O)OC(C(C)C)C(C)C)C(=O)C(=O)Nc1ccnn1-c1ccccn1,IC50,Cathepsin K [1],62 nM
same,IC50,Cathepsin K [2],1200 nM
same,Ratio,[3],> 200
same,Ratio,[5],40
same,Ratio,[6],8.3
same,Ratio,Homo sapiens,19
CCCC[C@H](NC(=O)OC(C(C)C)C(C)C)C(=O)C(=O)NCc1cccs1,IC50,Cathepsin K [1],9.2 nM
CCC(C)[C@H](NC(=O)OC(C(C)C)C(C)C)C(=O)C(=O)NCc1cccs1 (some centres not stated),IC50,Cathepsin K [1],87 nM
CCCC[C@H](NC(=O)OC(C(C)C)C(C)C)C(=O)C(=O)Nc1ccccn1,AUC,[7],2700 ng·h/mL
same,half-life,[8],2.17 h
same,Papp,[9],21 ×10⁻⁶ cm/s
same,bioavailability,[10],58%
same,Cmax,[11],1400 ng/mL
same,metabolised,[12],63%
same,Tmax,[13],0.25 h
same,IC50,Cathepsin K [1],32 nM
CCCC[C@H](NC(=O)OC(C(C)C)C(C)C)C(=O)C(=O)Nc1[nH]nc2cccc(F)c12,IC50,Cathepsin K [1],0.26 nM
same,Ratio,[6],2.3
CCCC[C@H](NC(=O)OC(C(C)C)C(C)C)C(=O)C(=O)Nc1cc[nH]n1,Vss,Rattus norvegicus,15 L/kg
same,AUC,[7],1100 ng·h/mL
same,half-life,[8],11.7 h
same,Papp,[9],48 ×10⁻⁶ cm/s
same,bioavailability,[10],41%
same,Cmax,[11],370 ng/mL
same,metabolised,[12],77%
same,Tmax,[13],0.25 h
same,IC50,Cathepsin K [1],0.77 nM
same,IC50,Cathepsin K [2],13 nM
same,Ratio,[3],670
same,Ratio,[4],30
same,Ratio,[5],40
same,Ratio,[6],3
same,Ratio,Homo sapiens,21
CC(C)C(OC(=O)N[C@H](C(=O)C(=O)NCc1cccs1)C(C)C)C(C)C,IC50,Cathepsin K [1],47 nM
CCCC[C@H](NC(=O)OC(C(C)C)C(C)C)C(=O)C(=O)Nc1ccnn1C1CCCC1,IC50,Cathepsin K [1],20 nM
same,IC50,Cathepsin K [2],1100 nM
CC(C)C[C@H](NC(=O)OC(C(C)C)C(C)C)C(=O)C(=O)NCc1cccs1,IC50,Cathepsin K [1],24 nM
CC(C)C(OC(=O)N[C@@H](Cc1ccccc1)C(=O)C(=O)NCc1cccs1)C(C)C,IC50,Cathepsin K [1],27 nM
CCCC[C@H](NC(=O)OC(C(C)C)C(C)C)C(=O)C(=O)Nc1cc(C)n[nH]1,IC50,Cathepsin K [1],0.71 nM
CCCC[C@H](NC(=O)OC(C(C)C)C(C)C)C(=O)C(=O)Nc1cccnc1,IC50,Cathepsin K [1],95 nM
CC(C)C(OC(=O)N[C@@H](CC1CCCCC1)C(=O)C(=O)NCc1cccs1)C(C)C,IC50,Cathepsin K [1],14 nM
CCCC[C@H](NC(=O)OC(C(C)C)C(C)C)C(=O)C(=O)Nc1cnccn1,IC50,Cathepsin K [1],52 nM
CCCC[C@H](NC(=O)OC(C(C)C)C(C)C)C(=O)C(=O)Nc1cc2ccccc2cn1,IC50,Cathepsin K [1],4.8 nM
CCCC[C@H](NC(=O)OC(C(C)C)C(C)C)C(=O)C(=O)Nc1ccnn1CC,IC50,Cathepsin K [1],26 nM
same,IC50,Cathepsin K [2],1500 nM
CCCC[C@H](NC(=O)OC(C(C)C)C(C)C)C(=O)C(=O)Nc1ccnn1C,AUC,[7],1800 ng·h/mL
same,half-life,[8],4 h
same,Papp,[9],49 ×10⁻⁶ cm/s
same,bioavailability,[10],28%
same,Cmax,[11],970 ng/mL
same,metabolised,[12],99%
same,Tmax,[13],0.633 h
same,IC50,Cathepsin K [1],32 nM
same,IC50,Cathepsin K [2],1700 nM
same,Ratio,[3],> 400
same,Ratio,[4],> 400
same,Ratio,[5],250
same,Ratio,[6],91
same,Ratio,Homo sapiens,50
CCCC[C@H](NC(=O)OC(C(C)C)C(C)C)C(=O)C(=O)Nc1cc(-c2ccccc2)n[nH]1,IC50,Cathepsin K [1],0.65 nM
same,IC50,Cathepsin K [2],12 nM
CCCC[C@H](NC(=O)OC(C(C)C)C(C)C)C(=O)C(=O)Nc1ccnn1CC1CC1,IC50,Cathepsin K [1],27 nM
same,IC50,Cathepsin K [2],1700 nM
same,Ratio,[3],> 470
same,Ratio,[4],> 470
same,Ratio,[5],220
same,Ratio,[6],41
same,Ratio,Homo sapiens,63
CCCC[C@H](NC(=O)OC(C(C)C)C(C)C)C(=O)C(=O)Nc1nncs1,AUC,[7],920 ng·h/mL
same,half-life,[8],2.83 h
same,bioavailability,[10],15%
same,Cmax,[11],690 ng/mL
same,metabolised,[12],96%
same,Tmax,[13],0.633 h
same,IC50,Cathepsin K [1],83 nM

# Reference: ChEMBL document CHEMBL1148287, “Design of potent, selective, and orally bioavailable inhibitors of cysteine protease cathepsin k” (J Med Chem, 2004)
